# Experimental data as given in ChEMBL document CHEMBL1122201, “Carboxyimamidate, a low-molecular-weight polyelectrolyte with antitumor properties and low toxicity” (1982).
# “And” between values parts separate entries of the source, which are not always exact repeats. Equal entries are not always repeated.
# Tests used:
# Mus musculus [1] = experiment: Ratio of mean tumor volume of treated groups to that of the mean of total untreated controls in the subcutaneous Lewis Lung Carcinoma model at a dose of 100-125 (mg/kg)/day; type: functional
# Summary of the method: (§1)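 Mice bearing sc Lewis lung carcinoma (groups of 10) received the saline-dissolved agent daily on days 1-5, 1-8 or 1-10, ip or sc. Perpendicular tumor diameters were measured with vernier calipers on day 14, and volume was taken as 0.5 × length × width². T/C is treated mean volume over the mean of all untreated controls (3-4 groups of 10), pooled across experiments as mean ± SE.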
# Mus musculus [2] = experiment: Proportion of survivors was determined on the 60th day at a dose of 900-1000 mg/kg/day; type: functional
# Summary of the method: (§2)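 Lewis lung carcinoma model in mice, groups of 10. Dosing daily on days 1-5, 1-8 or 1-10, ip or subcutaneous. Dose ranges pooled from nine independent experiments run at different levels. ILS is the percent increase in mean life span, excluding cures, over the mean of 3 or 4 untreated control groups of 10. Survivors scored at day 60.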
# Mus musculus [3] = species on record: Mus musculus; experiment: Tumor weight inhibition against colon carcinoma 26
# Mus musculus [4] = species on record: Mus musculus; experiment: Increase in mean life span was measured against B16 melanoma cells carcinoma 26; type: functional
# Rattus norvegicus = species on record: Rattus norvegicus; experiment: Increase in mean life span was measured against Walker carcinosarcoma cells
# Mus musculus [5] = experiment: Percent increase of mean life span of treated groups relative to the mean of the untreated control groups in the subcutaneous Lewis Lung Carcinoma model at a dose of 62-75 (mg/kg)/day; type: functional; summary of the method: as §2
# Mus musculus [6] = experiment: Percent increase of mean life span of treated groups relative to the mean of the untreated control groups in the subcutaneous Lewis Lung Carcinoma model at a dose of 300-400 (mg/kg)/day; type: functional; summary of the method: as §2
# Mus musculus [7] = species on record: Mus musculus; experiment: Increase in mean life span was measured against L5178 Y leukemia cells; type: functional
# Summary of the method: (§3)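 10^6 Trypan blue-excluding cells implanted ip (P815 sc) in groups of 10 mice: B6D2F1 for L5178Y and P815, BALB/c for ADJ-PC6, C3H for Gardner. Drug given ip in sterile saline, 0.5 mL/mouse, at or below the maximally tolerated dose for the schedule. ILS excludes long-term tumor-free survivors. Animals held 60 days; Student's t test against untreated controls.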
# Mus musculus [8] = experiment: Proportion of survivors was determined on the 60th day at a dose of 1200-1500 (mg/kg)/day; type: functional; summary of the method: as §2
# Mus musculus [9] = species on record: Mus musculus; experiment: Increase in mean life span was measured against Gardner lymphosarcoma cells; type: functional; summary of the method: as §3
# Mus musculus [10] = species on record: Mus musculus; experiment: Increase in mean life span was measured against colon carcinoma 26; type: functional
# Summary of the method: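 Colon carcinoma 26: 0.5 mL of 1% brei implanted sc or ip in groups of 10 CD2F1 mice. Drug given ip in sterile saline, 0.5 mL/mouse, at or below the maximally tolerated dose for the schedule. Mean life span excludes long-term tumor-free survivors. Animals held 60 days; Student's t test against untreated controls.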
# Mus musculus [11] = species on record: Mus musculus; experiment: Increase in mean life span was measured against M5076 ovarian tumor; type: functional
# Summary of the method: (§4)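 Tumor brei, 10%, 0.5 mL, implanted sc in groups of 10 mice: CD2F1 for Nettesheim and Madison, B6D2F1 for M5076. M5076 also implanted ip with the same inoculum; Madison im at 0.2 mL. Drug given ip in saline, 0.5 mL/mouse, at or below the maximally tolerated dose. ILS excludes long-term survivors. Animals held 60 days; t test.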
# Mus musculus [12] = experiment: Percent increase of mean life span of treated groups relative to the mean of the untreated control groups in the subcutaneous Lewis Lung Carcinoma model at a dose of 1200-1500 (mg/kg)/day; type: functional; summary of the method: as §2
# Mus musculus [13] = experiment: Average proportion of total treated mice without palpable tumors was determined in the subcutaneous Lewis Lung Carcinoma model at a dose of 300-400 (mg/kg)/day; type: functional
# Summary of the method: (§5)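 Sc-implanted Lewis lung carcinoma in mice, groups of 10. Agent dissolved in sterile saline and given daily on days 1-5, 1-8 or 1-10, ip or sc (0.5 mL/mouse). Each experiment had 3 or 4 untreated control groups of 10. The read-out was the average proportion of treated mice without palpable tumor on day 14, pooled over independent experiments as mean ± SE.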
# Mus musculus [14] = experiment: Ratio of mean tumor volume of treated groups to that of the mean of total untreated controls in the subcutaneous Lewis Lung Carcinoma model at a dose of 900-1000 mg/kg/day; type: functional; summary of the method: as §1
# Mus musculus [15] = experiment: Percent increase of mean life span of treated groups relative to the mean of the untreated control groups in the subcutaneous Lewis Lung Carcinoma model at a dose of 500-600 (mg/kg)/day; type: functional; summary of the method: as §2
# Mus musculus [16] = species on record: Mus musculus; experiment: Increase in mean life span was measured against Madison 109 lung carcinoma cells; type: functional, M109; summary of the method: as §4
# Mus musculus [17] = species on record: Mus musculus; experiment: Increase in mean life span was measured against colon carcinoma; type: functional
# Mus musculus [18] = experiment: Proportion of survivors was determined on the 60th day at a dose of 62-75 mg/kg/day; type: functional; summary of the method: as §2
# Mus musculus [19] = experiment: Ratio of mean tumor volume of treated groups to that of the mean of total untreated controls in the subcutaneous Lewis Lung Carcinoma model at a dose of 1200-1500 mg/kg/day; type: functional; summary of the method: as §1
# Mus musculus [20] = species on record: Mus musculus; experiment: Increase in mean life span was measured against M5076 ovarian tumor cells; type: functional; summary of the method: as §4
# Mus musculus [21] = species on record: Mus musculus; experiment: Tumor weight inhibition against M5076 ovarian tumor
# Mus musculus [22] = experiment: Ratio of mean tumor volume of treated groups to that of the mean of total untreated controls in the subcutaneous Lewis Lung Carcinoma model at a dose of 500-600 (mg/kg)/day; type: functional; summary of the method: as §1
# Mus musculus [23] = experiment: Proportion of survivors was determined on the 60th day at a dose of 100-125 mg/kg/day; type: functional; summary of the method: as §2
# Mus musculus [24] = experiment: Average proportion of total treated mice without palpable tumors was determined in the subcutaneous Lewis Lung Carcinoma model at a dose of 62-75 (mg/kg)/day; type: functional; summary of the method: as §5
# Mus musculus [25] = experiment: Proportion of survivors was determined on the 60th day at a dose of 300-400 (mg/kg)/day; type: functional; summary of the method: as §2
# Mus musculus [26] = experiment: Ratio of mean tumor volume of treated groups to that of the mean of total untreated controls in the subcutaneous Lewis Lung Carcinoma model at a dose of 300-400 (mg/kg)/day; type: functional; summary of the method: as §1
# Mus musculus [27] = experiment: Percent increase of mean life span of treated groups relative to the mean of the untreated control groups in the subcutaneous Lewis Lung Carcinoma model at a dose of 900-1000 (mg/kg)/day; type: functional; summary of the method: as §2
structure (smiles),measurement,setting,value
CC(c1ccccc1)C1C(=O)NC(=O)C1CCC(C(N)=O)C(CCC(CC(=O)O)C(N)=O)C(=O)O.N.N (stereo not drawn),T/C,Mus musculus [1],0.62
same,Proportion of survivors,Mus musculus [2],0.21
same,TWI,Mus musculus [3],70
same,ILS,Mus musculus [4],7%
same,ILS,Rattus norvegicus,3%
same,ILS,Mus musculus [5],12%
same,ILS,Mus musculus [6],17%
same,ILS,Mus musculus [7],5%
same,Proportion of survivors,Mus musculus [8],0.21
same,ILS,Mus musculus [9],4%
same,ILS,Mus musculus [10],22%
same,ILS,Mus musculus [11],20%
same,ILS,Mus musculus [12],24%
same,Average proportion,Mus musculus [13],0.27
same,T/C,Mus musculus [14],0.17
same,ILS,Mus musculus [15],15%
same,ILS,Mus musculus [16],27% and 23% and 20%
same,ILS,Mus musculus [17],14%
same,Proportion of survivors,Mus musculus [18],0.03
same,T/C,Mus musculus [19],0.16
same,ILS,Mus musculus [20],40%
same,TWI,Mus musculus [21],89
same,T/C,Mus musculus [22],0.32
same,Proportion of survivors,Mus musculus [23],0.04
same,Average proportion,Mus musculus [24],0.08
same,Proportion of survivors,Mus musculus [25],0.09
same,T/C,Mus musculus [26],0.4
same,ILS,Mus musculus [27],19%
